ChEMBL document CHEMBL3877250, “Design, synthesis, and biological evaluation of (2E)-(2-oxo-1, 2-dihydro-3H-indol-3-ylidene)acetate derivatives as anti-proliferative agents through ROS-induced cell apoptosis” (Eur J Med Chem, 2016)
Calls of active or inactive are those of the source. The rule behind the calls is not given here.

Key:
HCT-116 [1] = experiment: Induction of apoptosis in human HCT116 cells after 48 hrs by Annexin V-FITC/propidium iodide staining based flow cytometry; assay type: functional, cell-based
In short: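 HCT116 seeded at 2×10^5 cells/well, cultured 6 h, then treated 48 h at 0.1, 0.5, 1, 4, 8 or 16 µM; DMSO (0.1%) served as vehicle. Cells washed twice in cold PBS, resuspended in binding buffer with FITC Annexin V and PI for 15 min at RT in the dark, diluted, and run on flow cytometry within 1 h.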

HCT-116 [2] = experiment: Induction of apoptosis in human HCT116 cells assessed as necrotic cells at 4 uM after 48 hrs by Annexin V-FITC/propidium iodide staining based flow cytometry (reference value: 0.8%); assay type: functional
[3] = Cell cycle arrest in human HCT116 cells assessed as G2/M phase accumulation at 3 uM after 48 hrs by Annexin V-FITC/propidium iodide staining based flow cytometry (reference value: 25.3%); assay type: functional; settings: HCT-116
[4] = Cytotoxicity against human L02 cells; assay type: toxicity, cell-based
HCT-116 [5] = experiment: Induction of apoptosis in human HCT116 cells assessed as increase in intracellular reactive oxygen species at 0.17 to 8 uM by DCFH-DA probe-based flow cytometry; assay type: functional, cell-based; settings: TDE = time-dependent effect
In short: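 For the dose series, HCT116 cells were seeded at 5 × 10⁴ cells/well, grown 24 h, then exposed 3 h to DMSO or graded compound levels, with a Rosup positive group. Cells were washed with PBS and serum-free medium, loaded with DCFH-DA (1 μmol/L) in serum-free medium at 37 °C for 20 min, and ROS fluorescence was read by flow cytometry.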

[6] = Cell cycle arrest in human HCT116 cells assessed as G1 phase accumulation at 0.5 uM after 48 hrs by Annexin V-FITC/propidium iodide staining based flow cytometry (reference value: 40.83%); assay type: functional; settings: HCT-116
[7] = Antitumor activity against human HepG2 cells assessed as growth inhibition at 20 uM after 72 hrs by CCK-8 assay; assay type: functional; settings: HepG2, 72 h, read-out: GI
In short: (§1)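 Cells kept in RPMI 1640 with 10% heat-inactivated fetal calf serum and 1% streptomycin/penicillin at 37 °C, 5% CO2. After compound exposure, CCK-8 was added and cells were incubated 4 h at 37 °C, then absorbance was read at 450 nm. Viability is relative to untreated cells (100%). IC50 comes from nonlinear regression, mean of three separate determinations. Single-concentration screen at 20 µM.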

[8] = Cytotoxicity against human MDA-MB-231 cells after 72 hrs by CCK-8 assay; assay type: functional, cell-based; settings: MDA-MB-231, 72 h; in short: as §1
[9] = Cell cycle arrest in human HCT116 cells assessed as G1 phase accumulation at 4 uM after 48 hrs by Annexin V-FITC/propidium iodide staining based flow cytometry (reference value: 40.83%); assay type: functional; settings: HCT-116
[10] = Cell cycle arrest in human HCT116 cells assessed as G1 phase accumulation at 1 uM after 48 hrs by Annexin V-FITC/propidium iodide staining based flow cytometry (reference value: 40.83%); assay type: functional; settings: HCT-116
[11] = Cell cycle arrest in human HCT116 cells assessed as S phase accumulation at 1 uM after 48 hrs by Annexin V-FITC/propidium iodide staining based flow cytometry (reference value: 28.43%); assay type: functional; settings: HCT-116
[12] = Cell cycle arrest in human HCT116 cells assessed as S phase accumulation at 2 uM after 48 hrs by Annexin V-FITC/propidium iodide staining based flow cytometry (reference value: 28.43%); assay type: functional; settings: HCT-116
HCT-116 [13] = experiment: Induction of apoptosis in human HCT116 cells assessed as early apoptotic cells at 8 uM after 48 hrs by Annexin V-FITC/propidium iodide staining based flow cytometry (reference value: 3.8%); assay type: functional
HCT-116 [14] = experiment: Induction of apoptosis in human HCT116 cells assessed as live cells at 8 uM after 48 hrs by Annexin V-FITC/propidium iodide staining based flow cytometry (reference value: 88.7%); assay type: functional
[15] = Cytotoxicity against human Saos2 cells after 72 hrs by CCK-8 assay; assay type: functional, cell-based; settings: SAOS-2, 72 h; in short: as §1
HCT-116 [16] = experiment: Induction of apoptosis in human HCT116 cells assessed as late apoptotic cells at 8 uM after 48 hrs by Annexin V-FITC/propidium iodide staining based flow cytometry (reference value: 6.7%); assay type: functional
[17] = Cell cycle arrest in human HCT116 cells assessed as G1 phase accumulation at 2 uM after 48 hrs by Annexin V-FITC/propidium iodide staining based flow cytometry (reference value: 40.83%); assay type: functional; settings: HCT-116
[18] = Cytotoxicity against human SW480 cells after 72 hrs by CCK-8 assay; assay type: functional, cell-based; settings: SW480, 72 h; in short: as §1
HCT-116 [19] = experiment: Induction of apoptosis in human HCT116 cells assessed as live cells at 16 uM after 48 hrs by Annexin V-FITC/propidium iodide staining based flow cytometry (reference value: 88.7%); assay type: functional
[20] = Cell cycle arrest in human HCT116 cells assessed as sub-G1 phase accumulation at 0.1 uM after 48 hrs by Annexin V-FITC/propidium iodide staining based flow cytometry (reference value: 4.36%); assay type: functional; settings: HCT-116
[21] = Cell cycle arrest in human HCT116 cells assessed as G2/M phase accumulation at 1 uM after 48 hrs by Annexin V-FITC/propidium iodide staining based flow cytometry (reference value: 25.3%); assay type: functional; settings: HCT-116
HCT-116 [22] = experiment: Induction of apoptosis in human HCT116 cells assessed as necrotic cells at 16 uM after 48 hrs by Annexin V-FITC/propidium iodide staining based flow cytometry (reference value: 0.8%); assay type: functional
HCT-116 [23] = experiment: Induction of apoptosis in human HCT116 cells assessed as live cells at 0.5 uM after 48 hrs by Annexin V-FITC/propidium iodide staining based flow cytometry (reference value: 88.7%); assay type: functional
HCT-116 [24] = experiment: Induction of apoptosis in human HCT116 cells assessed as late apoptotic cells at 1 uM after 48 hrs by Annexin V-FITC/propidium iodide staining based flow cytometry (reference value: 6.7%); assay type: functional
[25] = Cytotoxicity against human OVCAR3 cells assessed as growth inhibition at 20 uM after 72 hrs by CCK-8 assay; assay type: functional; settings: OVCAR-3, 72 h, read-out: GI; in short: as §1
[26] = Cell cycle arrest in human HCT116 cells assessed as S phase accumulation at 4 uM after 48 hrs by Annexin V-FITC/propidium iodide staining based flow cytometry (reference value: 28.43%); assay type: functional; settings: HCT-116
HCT-116 [27] = experiment: Induction of apoptosis in human HCT116 cells assessed as increase in Bax protein level after 9 hrs by Western blot method; assay type: functional, cell-based
In short: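 HCT116 cells plated at 4 × 10⁵ cells/well in six-well plates. Incubated with or without compound for 9 h, then proteins extracted. Lysates resolved by 12% SDS-PAGE and immunoblotted with anti-Bax and anti-Bcl-2 antibodies.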

[28] = Cytotoxicity against human SW480 cells assessed as growth inhibition at 20 uM after 72 hrs by CCK-8 assay; assay type: functional; settings: SW480, 72 h, read-out: GI; in short: as §1
[29] = Cytotoxicity against human HL60 cells assessed as growth inhibition at 20 uM after 72 hrs by CCK-8 assay; assay type: functional; settings: HL-60, 72 h, read-out: GI; in short: as §1
[30] = Cytotoxicity against human SK-BR-3 cells assessed as growth inhibition at 20 uM after 72 hrs by CCK-8 assay; assay type: functional; settings: SK-BR-3, 72 h, read-out: GI; in short: as §1
[31] = Cell cycle arrest in human HCT116 cells assessed as sub-G1 phase accumulation at 2 uM after 48 hrs by Annexin V-FITC/propidium iodide staining based flow cytometry (reference value: 4.36%); assay type: functional; settings: HCT-116

For `CC(C)(C)OC(=O)/C=C1/C(=O)Nc2ccccc21`, the Activity (HCT-116 [1]) was “Dose-dependent effect”, the Activity (HCT-116 [2]) was 0.7% and the Activity [3] was 22.6%. For the same compound, the IC50 [4] was 6.21 µM, the Activity (HCT-116 [5]) was “Tde” and the Activity [6] was 40.9%. It also gave an inhibition of growth at 20 µM [7] of 86.1%, an IC50 [8] of 2520 nM and an Activity [9] of 26.2%. It also gave an Activity [10] of 25.4%, an Activity [11] of 34.3% and an Activity [12] of 25.2%. It also gave an Activity (HCT-116 [13]) of 7.1%, an Activity (HCT-116 [14]) of 78.4% and an IC50 [15] of 6.11 µM. The Activity (HCT-116 [16]) was 13.6%, the Activity [17] was 40.9% and the IC50 [18] was 5.68 µM. For the same compound, the Activity (HCT-116 [19]) was 26.1%, the Activity [20] was 1.27% and the Activity [21] was 33.1%. The Activity (HCT-116 [22]) was 2.1%, the Activity (HCT-116 [23]) was 89% and the Activity (HCT-116 [24]) was 9.1%. For the same compound, the inhibition of growth at 20 µM [25] was 59.6%, the Activity [26] was 22.8% and the Activity (HCT-116 [27]) was “Active”. For the same compound, the inhibition of growth at 20 µM [28] was 78.1%, the inhibition of growth at 20 µM [29] was 94.5% and the inhibition of growth at 20 µM [30] was 87.3%. It also gave an Activity [31] of 3.42%.
